Published values pooled from the literature.
Compare with care: the assays were run in different laboratories. pIC50, pKi: −log10 of the molar value.
Oprd1: Delta-type opioid receptor (Oprd1, Rattus norvegicus, UniProt P33533)
CTSB: Cathepsin B (CTSB, Homo sapiens, UniProt P07858)
HTR7: 5-hydroxytryptamine receptor 7 (HTR7, Homo sapiens, UniProt P34969)

`CCc1cccc(C)c1C[C@H](NC(=O)[C@@H](CCCNC(=N)N)NC(=O)[C@@H](N)Cc1c(C)cc(O)cc1C)C(=O)N[C@@H](CCCCN)C(N)=O` gave a pKi of 7.30 (Oprd1; ligand displacement, radioligand; cell membranes).
With `N=C(N)NCCC[C@@H]1NC(=O)[C@H](Cc2ccc(O)cc2)NC(=O)[C@@H](CCCCN)NC(=O)[C@@H](Cc2ccccc2)NC1=O` the pKi was under 5.00 (Oprd1; ligand displacement, radioligand; cell membranes).
`c1cncc(C2C3CCN2CC3)c1` (stereo not drawn) gave a pKi of 8.13 (Neuronal acetylcholine receptor subunit alpha-4/beta-2 (Mus musculus, UniProt O70174+Q9ERK7); ligand displacement, radioligand; cell membranes).
For `CCCCCCCCCCCCCCCCOC[C@H](COP(=O)([O-])OCC[N+](C)(C)C)OC(C)=O`, the pIC50 was 9.60 (Platelet-activating factor receptor (PTAFR, Homo sapiens, UniProt P25105); ligand displacement, radioligand).
`Cc1cc(O)cc(C)c1C[C@H](N)C(=O)N1CCc2ccc(Cc3ccc(N)cc3)cc2C1` gave a pKi of 8.51 (Oprd1; ligand displacement, radioligand; cell membranes).
`CC[C@H](NC(=O)OCc1ccccc1)C(=O)N[C@H](C(=O)N[C@@H](CC(C)C)C(=O)N(C)N(C#N)CCC(N)=O)C(C)(C)C` has a pKi of 7.54 (CTSB; enzyme activity, inhibitor).
`CC[C@H](C)[C@H](NC(=O)[C@H](CCCNC(=N)N)NC(=O)[C@H](CC(C)C)NC(=O)[C@@H](N)Cc1ccccc1)C(=O)N[C@@H](CCCNC(=N)N)C(=O)N1CCC[C@H]1C(=O)N[C@@H](CCCCN)C(=O)O` has a pKi of under 5.00 (HTR7; cell-free assay, radioligand).
The pKi of `OC(c1ccc(F)cc1)C(F)(F)CCN1CCC(O)(c2ccc(Cl)cc2)CC1` (racemic) is reported as 5.57 (HTR7; cell-free assay, radioligand).
`CC(C)C[C@H]1C(=O)N2CCC[C@H]2[C@]2(O)O[C@](NC(=O)[C@@H]3C=C4c5cccc6[nH]c(Br)c(c56)C[C@H]4N(C)C3)(C(C)C)C(=O)N12` gave a pKi of 6.84 (HTR7; ligand displacement, radioligand; cell membranes).
`Cc1ccccc1Cc1ccc2c(c1)CN(C(=O)[C@@H](N)Cc1c(C)cc(O)cc1C)CC2` gave a pKi of 8.24 (Oprd1; ligand displacement, radioligand; cell membranes).
`COC1=C(N)C(=O)c2nc(-c3nc(C(=O)O)c(C)c(-c4ccc(OC)c(OC)c4O)c3N)ccc2C1=O` gave a pKi of 6.86 (Sentrin-specific protease 1 (SENP1, Homo sapiens, UniProt Q9P0U3); enzyme activity, inhibitor, fluorescence).
With `Cc1cc(O)cc(C)c1C[C@H](N)C(=O)N[C@H](CCCNC(=N)N)C(=O)N[C@@H](Cc1c[nH]c2ccccc12)C(=O)N[C@@H](CCCCN)C(N)=O` the pKi was 6.73 (Oprd1; ligand displacement, radioligand; cell membranes).
The pKi of `COc1cc2oc(-c3ccc(O)c(O)c3)cc(=O)c2c(O)c1O` is reported as 5.35 (Genome polyprotein, protease (ZIKV, UniProt A0A024B7W1); enzyme activity, inhibitor).
With `CC(C)C[C@H](NC(=O)[C@H](CCCCN)NC(=O)[C@@H]1CCCN1C(=O)[C@@H](N)CCCNC(=N)N)C(=O)N[C@@H](CCCCN)C(=O)O` the pKi was under 5.00 (HTR7; cell-free assay, radioligand).
`Cc1cc(O)cc(C)c1C[C@H](N)C(=O)N[C@@H]1CCN(C(=O)c2ccccc2)c2ccc(Cc3cnc4ccccc4c3)cc21` gave a Kb of 8 nM (Oprd1; GTPγS binding, antagonist; cell membranes).
The pKi of `Cc1cc(O)cc(C)c1C[C@H](C)C(=O)N[C@@H]1C/C=C/CC[C@@H](C(N)=O)NC(=O)[C@H](Cc2ccccc2)NC(=O)[C@H](Cc2ccccc2)NC1=O` is reported as 7.45 (Oprd1; ligand displacement, radioligand; cell membranes).
The pKi of `CN(C(=O)[C@H](Cc1ccccc1)NC(=O)[C@@H](NC(=O)OCc1ccccc1)C(C)(C)C)N(C#N)CCC(N)=O` is reported as 7.12 (CTSB; enzyme activity, inhibitor).
`C[C@H](N)Cn1ncc2ccc3c(c21)CCCO3` has a pKi of 5.94 (HTR7; ligand displacement, radioligand).
